The test system of assay [1] is Staphylococcus aureus. As to the kind of experiment: Inhibition of FtsZ in penicillin-susceptible Staphylococcus aureus ATCC 25923 assessed as lowest drug concentration causing inhibition of cell division incubated for 5 hrs by phase-contrast light microscopy. The method in brief:
(§1)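 Cell division inhibition judged from bacterial cell morphology under phase-contrast light microscopy, scored as lowest concentration altering division; penicillin-susceptible strains B. subtilis ATCC9372, E. coli ATCC25922, P. aeruginosa ATCC27853, S. aureus ATCC25923.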

The test system of assay [2] is Staphylococcus aureus. Put plainly: Antibacterial activity against […] Staphylococcus aureus ATCC 29213 incubated for 24 hrs by tube-dilution method. The format is functional. The settings on record: ATCC 29213, 24 h. The method in brief:
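Broth tube-dilution MIC run as NCCLS recommends, against the […] S. aureus strain ATCC29213.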

The test system of assay [3] is Streptococcus pyogenes. As to the kind of experiment: Antibacterial activity against penicillin-resistant Streptococcus pyogenes clinical isolates incubated for 24 hrs by tube-dilution method. The assay is classed as functional.
For assay [4], the system named is Bacillus subtilis. As to the kind of experiment: Antibacterial activity against penicillin-susceptible Bacillus subtilis ATCC 9372 incubated for 24 hrs by tube-dilution method. The assay is classed as functional. The settings on record: ATCC 9372, 24 h. The method in brief:
(§2)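 MIC by tube dilution per NCCLS; B. subtilis ATCC9372, E. coli ATCC25922, P. aeruginosa ATCC27853 and S. aureus ATCC25923 are penicillin-susceptible strains.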

Assay [5] concerns Streptococcus pyogenes. As to the kind of experiment: Antibacterial activity against penicillin-susceptible Streptococcus pyogenes clinical isolates incubated for 24 hrs by tube-dilution method. The format is functional.
In assay [6] the test system is Bacillus subtilis. As to the kind of experiment: Inhibition of FtsZ in penicillin-susceptible Bacillus subtilis ATCC 9372 assessed as lowest drug concentration causing inhibition of cell division incubated for 5 hrs by phase-contrast light microscopy. The method in brief:
as §1

Assay [7] has as its system Escherichia coli. As to the kind of experiment: Antibacterial activity against penicillin-susceptible Escherichia coli ATCC 25922 incubated for 24 hrs by tube-dilution method. The assay is classed as functional. To be noted: ATCC 25922, 24 h. The method in brief:
as §2

Assay [8] has as its system Staphylococcus aureus. As to the kind of experiment: Antibacterial activity against penicillin-resistant Staphylococcus aureus clinical isolates incubated for 24 hrs by tube-dilution method. The assay is classed as functional.
The test system of assay [9] is Pseudomonas aeruginosa. Put plainly: Antibacterial activity against penicillin-susceptible Pseudomonas aeruginosa ATCC 27853 incubated for 24 hrs by tube-dilution method. The format is functional. The settings on record: ATCC 27853, 24 h. The method, boiled down: as §2
In assay [10] the test system is Escherichia coli. As to the kind of experiment: Inhibition of FtsZ in penicillin-susceptible Escherichia coli ATCC 25922 assessed as lowest drug concentration causing inhibition of cell division incubated for 5 hrs by phase-contrast light microscopy. The method in brief: as §1
The species entered for assay [11] is Sus scrofa. Put plainly: Induction of porcine tubulin polymerisation at 2 times MIC for penicillin-resistant Staphylococcus aureus by fluorescence microscopy. The method in brief: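 Polymerisation of mammalian tubulin measured with a commercial tubulin assay kit, read by fluorescence of the kit reporter, with paclitaxel as the positive control for enhanced polymerisation.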

Assay [12] is filed under the species Sus scrofa. As to the kind of experiment: Inhibition of porcine tubulin polymerisation at 256 ug/ml by fluorescence microscopy. The method in brief: (§3)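 Polymerisation of mammalian tubulin followed with a commercial tubulin assay kit using a fluorescent reporter; compounds tested at 32 µg/mL or 256 µg/mL, paclitaxel as positive control.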
Assay [13] concerns Staphylococcus aureus. As to the kind of experiment: Antibacterial activity against penicillin-susceptible Staphylococcus aureus ATCC 25923 incubated for 24 hrs by tube-dilution method. The assay is classed as functional. The settings on record: ATCC 25923, 24 h. The method, boiled down:
as §2

The subject of assay [14] is Pseudomonas aeruginosa. Put plainly: Inhibition of FtsZ in penicillin-susceptible Pseudomonas aeruginosa ATCC 27853 assessed as lowest drug concentration causing inhibition of cell division incubated for 5 hrs by phase-contrast light microscopy. The method, boiled down:
as §1

The test system of assay [15] is Staphylococcus epidermidis. Put plainly: Antibacterial activity against penicillin-resistant Staphylococcus epidermidis clinical isolates incubated for 24 hrs by tube-dilution method. The format is functional.
For assay [16], the system named is Bacillus subtilis. Put plainly: Potency index, ratio of MIC for oxacillin sodium to MIC for test compound against penicillin-susceptible Bacillus subtilis ATCC 9372 incubated for 24 hrs by tube-dilution method. The assay is classed as functional.
The subject of assay [17] is Bacillus subtilis. As to the kind of experiment: Potency index, ratio of MIC for sanguinarine to MIC for test compound against penicillin-susceptible Bacillus subtilis ATCC 9372 incubated for 24 hrs by tube-dilution method. The assay is classed as functional.
For assay [18], the system named is Bacillus subtilis. As to the kind of experiment: Potency index, ratio of MIC for curcumin to MIC for test compound against penicillin-susceptible Bacillus subtilis ATCC 9372 incubated for 24 hrs by tube-dilution method. The format is functional.
The subject of assay [19] is Streptococcus pyogenes. As to the kind of experiment: Potency index, ratio of MIC for sanguinarine to MIC for test compound against penicillin-susceptible Streptococcus pyogenes clinical isolates incubated for 24 hrs by tube-dilution method. The assay is classed as functional.
Assay [20] is filed under the species Sus scrofa. Put plainly: Inhibition of porcine tubulin polymerisation at 32 ug/ml by fluorescence microscopy. The method in brief: as §3
The subject of assay [21] is Streptococcus pyogenes. As to the kind of experiment: Potency index, ratio of MIC for oxacillin sodium to MIC for test compound against penicillin-susceptible Streptococcus pyogenes clinical isolates incubated for 24 hrs by tube-dilution method. The assay is classed as functional.
Assay [22] has as its system Bacillus subtilis. As to the kind of experiment: Potency index, ratio of MIC for ciprofloxaxin to MIC for test compound against penicillin-susceptible Bacillus subtilis ATCC 9372 incubated for 24 hrs by tube-dilution method. The format is functional.
For assay [23], the system named is Staphylococcus aureus. As to the kind of experiment: Potency index, ratio of MIC for curcumin to MIC for test compound against […] Staphylococcus aureus ATCC 29213 incubated for 24 hrs by tube-dilution method. The assay is classed as functional.
The test system of assay [24] is Staphylococcus aureus. As to the kind of experiment: Potency index, ratio of MIC for oxacillin sodium to MIC for test compound against […] Staphylococcus aureus ATCC 29213 incubated for 24 hrs by tube-dilution method. The format is functional.

Active and inactive are the calls of the source. No cut-off for these calls is given here.

For `C[n+]1cc2ccccc2c2cc(OC(F)(F)F)ccc21.[Cl-]`, the MIC in the assay with Staphylococcus aureus [1] is 128 µg/mL; against Staphylococcus aureus [2], greater than 128 µg/mL; against Streptococcus pyogenes [3] it was 128 µg/mL; against Bacillus subtilis [4] it was 128 µg/mL; with Streptococcus pyogenes [5], 128 µg/mL; in the assay with Bacillus subtilis [6], 64 µg/mL. In addition, the MIC in the assay on Escherichia coli [7] is greater than 128 µg/mL; in the assay on Staphylococcus aureus [8], 128 µg/mL; in the assay on Pseudomonas aeruginosa [9], greater than 128 µg/mL; with Escherichia coli [10] it was greater than 128 µg/mL; against Staphylococcus aureus [13], 128 µg/mL; in the assay with Pseudomonas aeruginosa [14], greater than 128 µg/mL. The molecule further registered an MIC in assay [15] of 128 µg/mL. Besides, the result in the assay filed under Sus scrofa [11] was inactive. Moreover, in the assay listed under Sus scrofa [12], the inhibition entry was “Active”.

Consider `CC(C)c1cccc2c3ccccc3c[n+](C)c12.[Cl-]`, for which the MIC in the assay on Staphylococcus aureus [1] is 8 µg/mL; in the assay with Staphylococcus aureus [2], 64 µg/mL; with Streptococcus pyogenes [3], 8 µg/mL; in the assay on Bacillus subtilis [4], 4 µg/mL; in the assay on Streptococcus pyogenes [5] it was 4 µg/mL; with Bacillus subtilis [6], 4 µg/mL. Besides, the MIC against Escherichia coli [7] was greater than 128 µg/mL; against Staphylococcus aureus [8] it was 16 µg/mL; in the assay on Pseudomonas aeruginosa [9], greater than 128 µg/mL; in the assay on Escherichia coli [10], greater than 128 µg/mL; in the assay with Staphylococcus aureus [13], 8 µg/mL; in the assay with Pseudomonas aeruginosa [14] it was greater than 128 µg/mL. In addition, the MIC in assay [15] worked out at 64 µg/mL. Moreover, the Ratio in the assay with Bacillus subtilis [16] came to 2; with Bacillus subtilis [17], 2; in the assay with Bacillus subtilis [18] it was 8; with Streptococcus pyogenes [19] it was 2; in the assay with Streptococcus pyogenes [21], 4; in the assay on Bacillus subtilis [22], 2. For the same molecule, the inhibition entry in the assay filed under Sus scrofa [20] is “Active”. Besides, in the assay listed under Sus scrofa [11], the result was inactive.

As for `CSc1cccc2c3ccccc3c[n+](C)c12.[Cl-]`, the MIC was determined as 16 µg/mL in the assay with Staphylococcus aureus [1]; 16 µg/mL against Staphylococcus aureus [2]; 8 µg/mL in the assay on Streptococcus pyogenes [3]; 8 µg/mL in the assay on Bacillus subtilis [4]; 8 µg/mL in the assay on Streptococcus pyogenes [5]; 8 µg/mL with Bacillus subtilis [6]. The MIC against Escherichia coli [7] is greater than 128 µg/mL; against Staphylococcus aureus [8] it was 8 µg/mL; with Pseudomonas aeruginosa [9] it was greater than 128 µg/mL; in the assay on Escherichia coli [10], 128 µg/mL; with Staphylococcus aureus [13], 16 µg/mL; in the assay on Pseudomonas aeruginosa [14] it was greater than 128 µg/mL. The MIC in [15] is greater than 128 µg/mL. In addition, the Ratio with Staphylococcus aureus [23] and with Staphylococcus aureus [24] was 8 each time. For the same molecule, in the assay listed under Sus scrofa [11], the result was inactive.

The values are drawn from ChEMBL document CHEMBL4052686, “Synthesis and antibacterial activity of 5-methylphenanthridium derivatives as FtsZ inhibitors” (2017).
